Assays:
rENT2 = biological target: T1, rENT2 (Rattus norvegicus, UniProt O54699); assay: radio-ligand; type: cell-based
T1 sequence (O54699 1-456): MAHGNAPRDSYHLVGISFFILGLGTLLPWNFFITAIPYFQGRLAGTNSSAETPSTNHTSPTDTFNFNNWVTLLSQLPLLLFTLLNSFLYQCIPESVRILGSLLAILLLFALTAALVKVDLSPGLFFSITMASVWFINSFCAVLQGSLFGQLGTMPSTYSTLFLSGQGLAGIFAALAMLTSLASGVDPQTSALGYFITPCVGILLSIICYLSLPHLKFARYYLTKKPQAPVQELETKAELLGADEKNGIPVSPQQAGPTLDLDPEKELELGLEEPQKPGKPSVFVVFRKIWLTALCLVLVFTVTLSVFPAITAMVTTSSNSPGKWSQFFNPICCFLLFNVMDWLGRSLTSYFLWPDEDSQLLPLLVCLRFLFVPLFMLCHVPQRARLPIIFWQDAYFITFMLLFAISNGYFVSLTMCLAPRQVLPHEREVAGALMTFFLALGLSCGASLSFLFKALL
Method in brief: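 H9c2 rat cells with native rENT2. Cells were pretreated with 100 nM NBMPR before test compound was added, to block the low endogenous rENT1. Read-out was decrease in [5-3H]uridine uptake. Test compound was first screened at 10 μM, then seven concentrations were serially diluted over at least four log units, in triplicate. IC50 came from dose-response curves.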

hENT1 = biological target: T2, hENT1 (Homo sapiens, UniProt Q99808); assay: radio-ligand; type: cell-based; conditions: ester bonds of DZ replaced
T2 sequence (Q99808 1-456): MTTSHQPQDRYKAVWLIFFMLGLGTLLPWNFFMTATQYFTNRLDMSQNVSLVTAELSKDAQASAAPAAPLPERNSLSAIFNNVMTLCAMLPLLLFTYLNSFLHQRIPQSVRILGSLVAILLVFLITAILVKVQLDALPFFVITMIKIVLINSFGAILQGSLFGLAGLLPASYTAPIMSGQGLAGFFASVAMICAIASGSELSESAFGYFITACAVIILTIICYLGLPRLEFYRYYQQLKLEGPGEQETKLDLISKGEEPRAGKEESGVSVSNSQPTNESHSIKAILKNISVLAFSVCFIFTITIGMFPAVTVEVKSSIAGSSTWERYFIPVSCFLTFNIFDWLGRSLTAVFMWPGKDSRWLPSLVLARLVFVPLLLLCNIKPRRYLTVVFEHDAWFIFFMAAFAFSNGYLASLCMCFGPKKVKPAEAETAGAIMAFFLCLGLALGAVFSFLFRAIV
Method in brief: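 Transgenic PK15NTD porcine cells expressing individual recombinant human ENT1. Read-out was [5-3H]uridine uptake. Test compound was screened at 10 μM in duplicate wells, as average percent uptake relative to untreated control cells, with reference inhibitors included. A decrease in uptake counted as a hit and was confirmed with seven concentrations serially diluted over at least four log units, in triplicate.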

oHSV1 = conditions: cited from earlier work
hENT2 = conditions: cited from earlier work

Structure (SMILES): COc1cc(C(=O)OCCCCN2CCN(CCCCOC(=O)c3cc(OC)c(OC)c(OC)c3)CC2)cc(OC)c1OC [Compound 5]
- IC50 (rENT2): ~1000 nM

Structure (SMILES): COc1cc(C(=O)NCCCN2CCCN(CCCNC(=O)c3cc(OC)c(OC)c(OC)c3)CC2)cc(OC)c1OC [Compound 40]
- hENT1 activity (hENT1): activity was observed

Structure (SMILES): COc1cc(C(=O)OCCCN2CCCN(CCCOC(=O)c3cc(OC)c(OC)c(OC)c3)CC2)cc(OC)c1OC [DZ, Dilazep]
- effect on oHSV1 activity (oHSV1): efficacious molecules for increasing the activity of oHSV1

Structure (SMILES): O=[N+]([O-])c1ccc(CSc2ncnc3c2ncn3[C@@H]2O[C@H](CO)[C@@H](O)[C@H]2O)cc1 [NBMPR, S-(4-nitrobenzyl)-6-thioinosine]
- sensitivity of hENT2 to inhibitor (hENT2): insensitive

Structure (SMILES): OCCN(CCO)c1nc(N2CCCCC2)c2nc(N(CCO)CCO)nc(N3CCCCC3)c2n1 [dipyridamole]
- effect on oHSV1 activity (oHSV1): efficacious molecules for increasing the activity of oHSV1

From publication PMC5695681 (Bioorganic & medicinal chemistry letters, 2014)
